Values after ≈ are worked out from the molar mass of the structure shown.
How the values were obtained:
[1] = test system: Mycolicibacterium smegmatis; assay: Antibacterial activity against Mycobacterium smegmatis ATCC 14468 by agar dilution method; assay type: functional
How it was run: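 Agar dilution on Middlebrook 7H11 agar with OADC supplement, following an NCCLS-type procedure; MIC read in duplicate.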

[2] = test system: Mycobacterium tuberculosis; assay: Antibacterial activity against Mycobacterium tuberculosis H37Rv by agar dilution method; assay type: functional
How it was run: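 Agar dilution in Middlebrook 7H11 agar supplemented with OADC, following an approach similar to NCCLS guidance. MIC determined in duplicate.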

Row | Structure (SMILES) | MIC [1] [µM] | MIC [2] [µM]
1 | CC(C)(C)n1cc(C(=O)O)c(=O)c2cc([N+](=O)[O-])c(N3CCSCC3)cc21 | 31.9 (≈ 12.5 µg/mL) | 7.99 (≈ 3.13 µg/mL)
2 | CN1CCN(c2cc3c(cc2[N+](=O)[O-])c(=O)c(C(=O)O)cn3C(C)(C)C)CC1c1ccccc1 (stereo not given) | 64.4 (≈ 29.9 µg/mL) | 16.1 (≈ 7.47 µg/mL)
3 | CCN(CC)C(=O)C1CCCN(c2cc3c(cc2[N+](=O)[O-])c(=O)c(C(=O)O)cn3C(C)(C)C)C1 (stereo not given) | 26.4 (≈ 12.5 µg/mL) | 6.62 (≈ 3.13 µg/mL)
4 | CC(C)(C)n1cc(C(=O)O)c(=O)c2cc([N+](=O)[O-])c(N3CCN(C(=O)C4COc5ccccc5O4)CC3)cc21 (stereo not given) | 23.3 (≈ 12.5 µg/mL) | 5.83 (≈ 3.13 µg/mL)
5 | COc1ccc(CC2C3=C(CCCC3)CCN2c2cc3c(cc2[N+](=O)[O-])c(=O)c(C(=O)O)cn3C(C)(C)C)cc1 (stereo not given) | 22.9 (≈ 12.5 µg/mL) | 5.74 (≈ 3.13 µg/mL)
6 | O=C(O)c1cn(C2CC2)c2cc(N3CCSCC3)c([N+](=O)[O-])cc2c1=O | 33.3 (≈ 12.5 µg/mL) | 4.17 (≈ 1.57 µg/mL)
7 | O=C(O)c1cn2c(n1)CN(c1cc3c(cc1[N+](=O)[O-])c(=O)c(C(=O)O)cn3-c1ccc(F)cc1)CC2 | 50.7 (≈ 25 µg/mL) | 12.7 (≈ 6.25 µg/mL)
8 | CC(C)(C)n1cc(C(=O)O)c(=O)c2cc([N+](=O)[O-])c(N3CCC(N4CCCCC4)CC3)cc21 | 27.4 (≈ 12.5 µg/mL) | 6.86 (≈ 3.13 µg/mL)
9 | O=C(O)c1cn(-c2ccc(F)cc2)c2cc(N3CCN(C(=O)c4ccco4)CC3)c([N+](=O)[O-])cc2c1=O | 24.7 (≈ 12.5 µg/mL) | 6.18 (≈ 3.13 µg/mL)
10 | O=C(O)c1cn(-c2ccc(F)cc2)c2cc(N3CCC(n4c(=O)[nH]c5cc(Cl)ccc54)CC3)c([N+](=O)[O-])cc2c1=O | 43.3 (≈ 25 µg/mL) | 5.42 (≈ 3.13 µg/mL)
11 | O=C(O)c1cn(C2CC2)c2cc(N3CCN(C(c4ccccc4)c4ccc(Cl)cc4)CC3)c([N+](=O)[O-])cc2c1=O (stereo not given) | 5.59 (≈ 3.12 µg/mL) | 5.59 (≈ 3.12 µg/mL)
12 | COc1ccc(CC2C3=C(CCCC3)CCN2c2cc3c(cc2[N+](=O)[O-])c(=O)c(C(=O)O)cn3C2CC2)cc1 (stereo not given) | 24.3 (≈ 12.9 µg/mL) | 3.04 (≈ 1.61 µg/mL)
13 | CC(C)(C)NC(=O)C1c2ccccc2CCN1c1cc2c(cc1[N+](=O)[O-])c(=O)c(C(=O)O)cn2-c1ccc(F)cc1 (stereo not given) | 22.4 (≈ 12.5 µg/mL) | 5.6 (≈ 3.13 µg/mL)
14 | CC(C)(C)n1cc(C(=O)O)c(=O)c2cc([N+](=O)[O-])c(N3CCC4(CC3)OCCO4)cc21 | 29 (≈ 12.5 µg/mL) | 7.45 (≈ 3.21 µg/mL)
15 | O=C(O)c1cn(-c2ccc(F)cc2)c2cc(N3CCN(C(c4ccccc4)c4ccc(Cl)cc4)CC3)c([N+](=O)[O-])cc2c1=O (stereo not given) | 40.8 (≈ 25 µg/mL) | 10.2 (≈ 6.25 µg/mL)
16 | O=C(O)c1cn(-c2ccc(F)cc2)c2cc(N3CCC(O)(c4ccc(Cl)cc4)CC3)c([N+](=O)[O-])cc2c1=O | 23.2 (≈ 12.5 µg/mL) | 5.82 (≈ 3.13 µg/mL)
17 | Cc1onc(-c2c(F)cccc2F)c1C(=O)N1CCN(c2cc3c(cc2[N+](=O)[O-])c(=O)c(C(=O)O)cn3-c2ccc(F)cc2)CC1 | 19.7 (≈ 12.5 µg/mL) | 4.94 (≈ 3.13 µg/mL)
18 | O=C(O)c1cn(C2CC2)c2cc(N3CCN(C(=O)C4COc5ccccc5O4)CC3)c([N+](=O)[O-])cc2c1=O (stereo not given) | 12 (≈ 6.25 µg/mL) | 2.99 (≈ 1.56 µg/mL)
19 | Cc1onc(-c2c(F)cccc2F)c1C(=O)N1CCN(c2cc3c(cc2[N+](=O)[O-])c(=O)c(C(=O)O)cn3C2CC2)CC1 | 10.8 (≈ 6.25 µg/mL) | 2.69 (≈ 1.56 µg/mL)
20 | COc1ccc(CC2C3=C(CCCC3)CCN2c2cc3c(cc2[N+](=O)[O-])c(=O)c(C(=O)O)cn3-c2ccc(F)cc2)cc1 (stereo not given) | 21.4 (≈ 12.5 µg/mL) | 5.36 (≈ 3.13 µg/mL)
21 | CC(C)(C)n1cc(C(=O)O)c(=O)c2cc([N+](=O)[O-])c(N3CCn4cc(C(=O)O)nc4C3)cc21 | 54.9 (≈ 25 µg/mL) | 6.87 (≈ 3.13 µg/mL)
22 | CN1CCN(c2cc3c(cc2[N+](=O)[O-])c(=O)c(C(=O)O)cn3-c2ccc(F)cc2)CC1c1ccccc1 (stereo not given) | 24.9 (≈ 12.5 µg/mL) | 6.23 (≈ 3.13 µg/mL)
23 | CC(C)(C)n1cc(C(=O)O)c(=O)c2cc([N+](=O)[O-])c(N3CCC(n4c(=O)[nH]c5cc(Cl)ccc54)CC3)cc21 | 23.1 (≈ 12.5 µg/mL) | 5.79 (≈ 3.13 µg/mL)
24 | O=C(O)c1cn(-c2ccc(F)cc2)c2cc(N3CCN(Cc4ccc5c(c4)OCO5)CC3)c([N+](=O)[O-])cc2c1=O | 22.9 (≈ 12.5 µg/mL) | 2.85 (≈ 1.56 µg/mL)
25 | O=C(O)c1cn(-c2ccc(F)cc2)c2cc(N3CCC(N4CCCCC4)CC3)c([N+](=O)[O-])cc2c1=O | 25.3 (≈ 12.5 µg/mL) | 6.33 (≈ 3.13 µg/mL)

Reference: ChEMBL document CHEMBL1152865, “Synthesis and antimycobacterial activities of novel 6-nitroquinolone-3-carboxylic acids” (Eur J Med Chem, 2009)
